According to ChEMBL document CHEMBL1127480, “Evaluation of a vitamin-cloaking strategy for oligopeptide therapeutics: biotinylated HIV-1 protease inhibitors” (J Med Chem, 1994):
Active and inactive are the calls of the source. The rule behind the calls is not given here.

What was measured:
Caco-2 [1] = assay: Effect on the apical to basolateral transport of [3H]biotin in caco-2-cell monolayer; assay type: functional, Homo sapiens
Outline: (§1)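 Caco-2 monolayers (passage 25) on Transwell inserts, equilibrated 30 min in HBSS with 25 mM glucose, 10 mM Hepes pH 7.35 at 37 °C. Apical side given 10 nM [3H]biotin alone or with 300 μM unlabeled biotin or conjugate (final MeOH 1–5%). Basolateral samples taken over time; [3H]mannitol integrity marker; Student's t-test; triplicate determinations.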

Caco-2 [2] = assay: % control value in caco-2-cell monolayer; assay type: functional, Homo sapiens; parameters: concentration or dose not given beside the values; outline: as §1
[3] = biological target: Human immunodeficiency virus type 1 protease (Human immunodeficiency virus 1, UniProt Q72874); assay: In vitro inhibitory activity against […]
CV-1 [4] = assay: Inhibition of p24 expression was measured at 1 uM using vVK/CV-1 assay; assay type: functional, Cercopithecidae; conditions: Chlorocebus aethiops
[5] = Inhibition of viral RNA in HIVD34-infected PBMC assay on day 4 at concentration of 10 nM; assay type: functional; conditions: Homo sapiens, 96 h
[6] = Inhibition of viral RNA in HIVD34-infected PBMC assay on day 4 at concentration of 1 nM; assay type: functional; conditions: Homo sapiens, 96 h
[7] = Inhibition of p24 expression in HIVD34-infected PBMC assay on day 4 at concentration of 10 nM; assay type: functional; conditions: Homo sapiens, 96 h
[8] = Inhibition of viral RNA in PBMC assay on day 4 at concentration of 100 nM; assay type: functional; conditions: Homo sapiens, 96 h
[9] = Inhibition of p24 expression in PBMC assay on day 4 at concentration of 100 nM; assay type: functional; conditions: Homo sapiens, 96 h
[10] = Inhibition of p24 expression in HIVD34-infected PBMC assay on day 4 at concentration of 1 nM; assay type: functional; conditions: Homo sapiens, 96 h
[11] = Inhibition of p24 expression in HIVD34-infected PBMC assay on day 4 at concentration of 40 nM; assay type: functional; conditions: Homo sapiens, 96 h
[12] = Inhibition of viral RNA in HIVD34-infected PBMC assay on day 4 at concentration of 4 nM; assay type: functional; conditions: Homo sapiens, 96 h
[13] = Inhibition of p24 expression in HIVD34-infected PBMC assay on day 4 at concentration of 4 nM; assay type: functional; conditions: Homo sapiens, 96 h
[14] = Inhibition of viral RNA in HIVD34-infected PBMC assay on day 4 at concentration of 40 nM; assay type: functional; conditions: Homo sapiens, 96 h
CV-1 [15] = assay: Inhibition of p24 expression was measured at 1 uM using vVK/CV-1 assay; Inactive; assay type: functional, cell-based; conditions: Cercopithecidae
[16] = p24 expression was measured by PBMC assay on day 4 at concentration of 10 nM; assay type: functional; conditions: Homo sapiens, 96 h
[17] = p24 expression was measured by PBMC assay on day 4 at concentration of 1 nM; assay type: functional; conditions: Homo sapiens, 96 h
[18] = Inhibition of viral RNA in HIVD34-infected PBMC assay on day 4 at a concentration of 100 nM; assay type: functional; conditions: Homo sapiens, 96 h
[19] = Inhibition of p24 expression in HIVD34-infected PBMC assay on day 4 at concentration of 100 nM; assay type: functional; conditions: Homo sapiens, 96 h
CV-1 [20] = assay: Inhibition of p24 expression was measured at 1 uM using vaccinia virus vVK/CV-1 assay; Inactive; assay type: functional, cell-based; conditions: Cercopithecidae

Compound | Transport (Caco-2 [1]) | Control (Caco-2 [2]) | Ki [3] | inhibition at 1 µM (CV-1 [4]) | other results
O=C(O)CCCC[C@@H]1SC[C@@H]2NC(=O)N[C@@H]21 [BIOTIN] | 0 pM min-1 (mg of protein)-1 | 0% | – | – | –
CC[C@@H](C)[C@H](NC(=O)[C@H](C(C)C)[C@@H](O)[C@H](O)[C@H](CC1CCCCC1)NC(=O)CCCC[C@@H]1SCC2NC(=O)NC21)C(=O)NCCc1scnc1C (some centres undefined) | – | – | 130 nM | 15% | –
CC[C@@H](C)[C@H](NC(=O)[C@H](C(C)C)[C@@H](O)[C@H](O)[C@H](CC1CCCCC1)NC(=O)[C@@H](NC(=O)CCCC[C@H]1SC[C@H]2NC(=O)NC21)C(C)C)C(=O)NCc1ccccn1 (some centres undefined) | 22.7 pM min-1 (mg of protein)-1 | 122% | < 4 nM | 26% | inhibition at 0.01 µM [5]: 22%; inhibition at 0.001 µM [6]: 18%; inhibition at 0.01 µM [7]: 11%; inhibition at 0.1 µM [8]: 69%; inhibition at 0.1 µM [9]: 89%; inhibition at 0.001 µM [10]: 7%
Cc1cn([C@H]2C[C@H](N=[N+]=[N-])[C@@H](CO)O2)c(=O)[nH]c1=O [ZIDOVUDINE] | – | – | – | – | inhibition at 0.04 µM [11]: 81%; inhibition at 0.004 µM [12]: 0%; inhibition at 0.004 µM [13]: 2%; inhibition at 0.04 µM [14]: 90%
CC[C@@H](C)[C@H](NC(=O)[C@H](C(C)C)[C@@H](O)[C@H](O)[C@H](CC1CCCCC1)NC(=O)c1ccccc1SCCCCC[C@@H]1SCC2NC(=O)NC21)C(=O)NCCc1scnc1C (some centres undefined) | – | – | 4 nM | 34% | –
CC[C@@H](C)[C@H](NC(=O)[C@H](C(C)C)[C@@H](O)[C@H](O)[C@H](CC1CCCCC1)NC(=O)CCCC[C@@H]1SCC2NC(=O)N[C@@H]21)C(=O)NCc1ccccn1 (some centres undefined) | 24.1 pM min-1 (mg of protein)-1 | 129% | 45 nM | 9% | –
CC[C@@H](C)[C@H](NC(=O)[C@H](C(C)C)[C@@H](O)[C@H](O)[C@H](CC1CCCCC1)NC(=O)CCCCCNC(=O)CCCC[C@@H]1SCC2NC(=O)N[C@@H]21)C(=O)NCc1ccccn1 (some centres undefined) | 20.6 pM min-1 (mg of protein)-1 | 111% | 20 nM | – | inhibition (CV-1 [15]): inactive
CC[C@@H](C)[C@H](NC(=O)[C@H](C(C)C)[C@@H](O)[C@H](O)[C@H](CC1CCCCC1)NC(=O)c1ccccc1OCCCCC[C@@H]1SC[C@H]2NC(=O)N[C@@H]12)C(=O)NCc1ccccn1 | 15.8 pM min-1 (mg of protein)-1 | 85% | 10 nM | 24% | inhibition at 0.01 µM [5]: 10%; inhibition at 0.01 µM [16]: 5%; inhibition at 0.001 µM [6]: 15%; inhibition at 0.001 µM [17]: 2%; inhibition at 0.1 µM [8]: 17%; inhibition at 0.1 µM [9]: 83%
CC[C@H](C)[C@H](NC(=O)[C@H](C(C)C)[C@@H](O)[C@H](O)[C@H](CC1CCCCC1)NC(=O)[C@H](Cc1c[nH]cn1)NC(=O)COc1cccc2ccccc12)C(=O)NCc1ccccn1 | – | – | < 1 nM | > 80% | inhibition at 0.1 µM [18]: 98%; inhibition at 0.1 µM [19]: 95%; inhibition at 0.01 µM [5]: 80%; inhibition at 0.001 µM [6]: 30%; inhibition at 0.01 µM [7]: 82%; inhibition at 0.001 µM [10]: 38%
CC[C@@H](C)[C@@H](CNC(=O)CCCC[C@@H]1SC[C@@H]2NC(=O)NC21)NC(=O)[C@H](C(C)C)[C@@H](O)[C@H](O)[C@H](CC1CCCCC1)NC(=O)c1ccccc1OCCOc1ccccc1 (some centres undefined) | – | – | > 100 nM | – | inhibition (CV-1 [20]): inactive
CC[C@@H](C)[C@H](NC(=O)[C@H](C(C)C)[C@@H](O)[C@H](O)[C@H](CC1CCCCC1)NC(=O)c1ccccc1SCCCCC[C@@H]1SCC2NC(=O)NC21)C(=O)NCc1ccccn1 (some centres undefined) | – | – | 53 nM | – | –
